Data from ChEMBL document CHEMBL1140243, “Synthesis and SAR of 2,3-diarylpyrrole inhibitors of parasite cGMP-dependent protein kinase as novel anticoccidial agents” (Bioorg Med Chem Lett, 2005).

Tests used:
[1] = test system: Eimeria tenella; experiment: Anticoccidial activity (percent reduction in oocyst production) against Eimeria tenella in white leghorn chickens at 100 ppm; format: functional; design: scale not given: the % may be the effect or the level left
In short: (§1)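 White Leghorn chicks were acclimated, then at 3 days old sorted by weight and randomized to medicated or control diets. There were one or two replicates of two birds per treatment. After 24 h of premedication, one bird per replicate got E. acervulina and the other E. tenella, both drug-sensitive laboratory strains. Inocula were sporulated oocysts in tap water, 0.25 mL per bird, giving low-to-moderate infection.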

[2] = test system: Eimeria acervulina; experiment: Anticoccidial activity (percent reduction in oocyst production) against Eimeria acervulina in white leghorn chickens at 100 ppm; format: functional; design: scale not given: the % may be the effect or the level left; in short: as §1
[3] = target: cGMP-dependent protein kinase (Eimeria tenella, UniProt Q8MMZ8); experiment: In vitro inhibition of Eimeria tenella cGMP-dependent protein kinase
[4] = species on record: Gallus gallus; experiment: Anticoccidial activity (percent reduction in oocyst production) against Eimeria acervulina in white leghorn chickens at 25 ppm; format: functional; design: scale not given: the % may be the effect or the level left; in short: as §1

cGMP-dependent protein kinase, sequence (Q8MMZ8 whole entry): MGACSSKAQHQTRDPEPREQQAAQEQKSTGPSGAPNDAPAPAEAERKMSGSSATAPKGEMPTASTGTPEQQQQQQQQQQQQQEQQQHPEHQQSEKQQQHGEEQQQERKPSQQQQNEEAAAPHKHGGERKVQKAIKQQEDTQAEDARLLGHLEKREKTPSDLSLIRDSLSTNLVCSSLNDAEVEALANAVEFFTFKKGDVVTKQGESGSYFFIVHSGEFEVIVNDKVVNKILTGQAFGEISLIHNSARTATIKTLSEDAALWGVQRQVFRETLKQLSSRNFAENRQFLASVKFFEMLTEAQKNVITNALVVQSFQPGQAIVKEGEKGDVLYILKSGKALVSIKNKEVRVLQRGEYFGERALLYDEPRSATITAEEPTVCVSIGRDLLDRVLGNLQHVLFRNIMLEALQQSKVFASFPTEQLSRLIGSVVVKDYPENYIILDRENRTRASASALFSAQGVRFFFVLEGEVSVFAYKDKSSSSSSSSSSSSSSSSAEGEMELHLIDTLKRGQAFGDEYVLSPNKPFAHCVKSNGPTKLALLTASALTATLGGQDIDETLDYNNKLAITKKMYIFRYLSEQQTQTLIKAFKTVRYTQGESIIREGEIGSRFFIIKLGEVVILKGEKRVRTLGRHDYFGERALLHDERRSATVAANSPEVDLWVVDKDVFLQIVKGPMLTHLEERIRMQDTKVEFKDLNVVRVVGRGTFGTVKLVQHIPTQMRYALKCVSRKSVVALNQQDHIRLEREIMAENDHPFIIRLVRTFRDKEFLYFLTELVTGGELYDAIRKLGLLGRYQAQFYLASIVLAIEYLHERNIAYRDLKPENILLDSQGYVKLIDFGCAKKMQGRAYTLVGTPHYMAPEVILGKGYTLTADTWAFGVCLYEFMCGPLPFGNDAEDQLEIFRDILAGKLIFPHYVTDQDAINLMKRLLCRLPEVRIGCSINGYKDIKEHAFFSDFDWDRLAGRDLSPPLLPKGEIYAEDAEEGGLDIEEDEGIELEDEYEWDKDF

| SMILES | Activity [1] | Activity [2] | IC50 [3] [nM] | Activity [4] [%] |
| --- | --- | --- | --- | --- |
| CC(N)CN1CCC(c2cc(-c3ccncc3)c(-c3ccc(F)cc3)[nH]2)CC1 (centres undefined) | >=80% | >=80% | 2 | – |
| CN1CCC(c2cc(-c3ccncc3)c(-c3nccs3)[nH]2)CC1 | <50% | <50% | 39.7 | – |
| CN1CCC(c2cc(-c3ccncc3)c(-c3ccc(F)cc3)nn2)CC1 | <50% | <50% | 1000 | – |
| CN1CCC(c2cc(-c3cccnc3)c(-c3ccc(F)cc3)[nH]2)CC1 | <50% | – | 11.7 | – |
| NC1(CN2CCC(c3cc(-c4ccncc4)c(-c4ccc(F)cc4)[nH]3)CC2)CC1 | <50% | <50% | 0.24 | – |
| OC1(CN2CCC(c3cc(-c4ccncc4)c(-c4ccc(F)cc4)[nH]3)CC2)CC1 | >=80% | >=80% | 1.1 | – |
| CN1CCC(c2cc(-c3ccncc3)c(-c3ccc(S(C)(=O)=O)cc3)[nH]2)CC1 | >=80% | <50% | 42 | – |
| CCCN1CCC(c2cc(-c3ccncc3)c(-c3ccc(F)cc3)[nH]2)CC1 | <50% | <50% | 4.2 | – |
| CN1CCC(c2cc(-c3ccncc3)c(-c3ccsc3)[nH]2)CC1 | <50% | <50% | 11.9 | – |
| CN1CCC(c2nc(-c3ccc(F)cc3)c(-c3ccncc3)s2)CC1 | <50% | – | 1.5 | 0 |
| Cc1cc(-c2cc(C3CCN(C)CC3)[nH]c2-c2ccc(F)cc2)ccn1 | <50% | <50% | 2.8 | – |
| Cc1c(C2CCN(C)CC2)[nH]c(-c2ccc(F)cc2)c1-c1ccncc1 | <50% | <50% | 1 | – |
| Cc1cnccc1-c1cc(C2CCN(C)CC2)[nH]c1-c1ccc(F)cc1 | <50% | <50% | 1.7 | – |
| CN1CCC(c2cc(-c3ccncc3)c(-c3ccccc3)[nH]2)CC1 | – | – | 3.1 | – |
| CC(=O)CN1CCC(c2cc(-c3ccncc3)c(-c3ccc(F)cc3)[nH]2)CC1 | <50% | <50% | 0.32 | – |
| CN1CCC(c2cc(-c3ccncc3)c(-c3ccc(O)cc3)[nH]2)CC1 | <50% | <50% | 50 | – |
| CN1CCC(c2cc(-c3ccncc3)c(-c3ccc(F)cc3)[nH]2)CC1 | >=80% | >=80% | 0.7 | – |
| CN1CCC(c2cc(-c3ccncc3)c(-c3cccc(F)c3)[nH]2)CC1 | <50% | <50% | 7.4 | – |
| CN1CCC(c2nc(-c3ccc(F)cc3)c(-c3ccncc3)[nH]2)CC1 | >=80% | <50% | 1.1 | – |
| OCCN1CCC(c2cc(-c3ccncc3)c(-c3ccc(F)cc3)[nH]2)CC1 | >=80% | >=80% | 0.71 | – |
| CN1CCC(c2cc(-c3ccncc3)c(-c3ccc(F)cc3)o2)CC1 | <50% | – | 2.1 | – |
